NOD2-RIPK2 inh: NOD2-RIPK2 binding disruptors in cells, primary screen, fluorescence, CHO cells, BLA complementation. AID 624267, 2012. Receptor-interacting serine/threonine-protein kinase 2 (Homo sapiens), O43353. CCF4 ratio. inhibition, % at 4.98 µM. 360,000 tested, 0.38% active; in the data active means inhibition above about 21%
Dynein cargo inh: inhibitors of GR-EGFP nuclear translocation, primary screen, dynein cargo transport inhibitor project, imaging, high-content, 3617.4 mouse cells. test concentration mostly 20 µM; stimulated with dexamethasone, 1 µM; hits give low values. z-score, hits read low. 220,000 tested, 0.47% active. AID 1381, 2008;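 active means plate z-score of nuclear minus cytoplasmic receptor signal below a set negative limit, without overly bright fluorescence or cell loss, cut at about -3.5 in these data, passing the limit was not always enough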;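 further: z-score of nuclear minus cytoplasmic ring GR-EGFP intensity difference per well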
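Buffer or medium: tet-free medium with charcoal-stripped serum / Also added: dexamethasone agonist, 1.0 µM final, for 30 min / Timing: induction 48 h, compound 1 h, agonist 30 min / Measured by: high-content fluorescence imaging after fixation / Read-out: nuclear-to-cytoplasmic GR-EGFP distribution per well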
B2AR ag: beta2AR agonists driving receptor internalization, primary screen, cell-based, FAP fluorogen, flow cytometry. Am2.2-beta2AR cells. response, % (no concentration beside the values). 340,000 tested, 0.43% active;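 active means response above a set limit, near 3 SD of response in nonfluorescent compounds, cut at about 42% in these data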
Target sequence (P07550 whole entry, looked up): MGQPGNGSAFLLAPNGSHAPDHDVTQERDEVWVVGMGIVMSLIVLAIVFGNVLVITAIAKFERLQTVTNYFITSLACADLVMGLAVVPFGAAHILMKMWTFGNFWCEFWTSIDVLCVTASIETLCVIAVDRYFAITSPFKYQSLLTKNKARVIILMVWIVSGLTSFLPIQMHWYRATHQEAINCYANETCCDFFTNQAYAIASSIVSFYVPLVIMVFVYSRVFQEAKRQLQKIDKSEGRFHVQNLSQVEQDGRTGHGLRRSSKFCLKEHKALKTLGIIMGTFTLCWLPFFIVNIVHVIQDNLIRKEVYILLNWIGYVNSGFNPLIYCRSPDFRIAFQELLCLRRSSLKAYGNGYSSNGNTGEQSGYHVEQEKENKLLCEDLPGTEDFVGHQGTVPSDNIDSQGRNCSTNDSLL
TLR9-MyD88 block: inhibitors of TLR9-MyD88 association in cells, primary screen, cell-based, CHO, BLA complementation, fluorescence; Toll-like receptor 9 (Homo sapiens) + Myeloid differentiation primary response protein …; CCF4 FRET ratio; inhibition, % at 4.98 µM; 340,000 tested, 0.21% active; AID 504734, 2011;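 active means inhibition above the mean over all tested compounds plus 3 SD, cut at about 21% in these data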
ABHD5 PLIN5 PPI: ABHD5-PLIN5 interaction inhibitors, primary screen, cell lysate, split luciferase complementation, luminescence; Split G. princeps luciferase complementation, 4 h; 360,000 tested, 0.78% active; inhibition, % at 4 µM; AID 602281, 2012;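 active means inhibition above the mean inhibition across every tested compound plus 3 SD, cut at about 22% in these data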
TLR4-MyD88 BLA: inhibitors of TLR4-MyD88 association in cells, primary screen, cell-based, HeLa CL3-4, BLA complementation, FRET ratio | inhibition, % at 8.4 µM | Toll-like receptor 4 (Homo sapiens) + Myeloid differentiation primary response protein … | HeLa CL3-4 TLR4/MyD88 BLA complementation | 200,000 tested, 0.18% active | AID 861, 2007; in the data active means inhibition above about 25%
B2AR ag CP1: beta2AR agonists via receptor internalization, confirmation, cell-based, FAP fluorogen, flow cytometry, single point, cherry pick 1; shares compounds with B2AR ag; Am2.2-beta2AR cells, FAP surface receptor; hits give low values; percent response (surface receptor), % at 10 µM; 1,100 tested, 25% active; AID 540358, 2011;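 active means surface receptor percent response at or below 58%, roughly 3 SD from nonfluorescent compounds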
B2AR FAP counter: fluorescence artifact in beta-2AR agonist FAP counterscreen. calls only at 10 µM. AID 588765. 1,100 tested, under 10 active. shares compounds with B2AR ag. Am2.2 cells, FAP fluorogen flow cytometry; hits give low values;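 active means percent response below a set limit in fluorescence channel 1 and below 50% in channel 8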
Hits are given with their value; ! = a repeat was not active. Rows were chosen to be rich in hits. Some 1.6% of all compounds tested hit in one or more screens of this group.

Cc1ccc(SCC(=O)Nc2ccc(-c3nc4ccccc4[nH]3)cc2)cc1 was read as NOD2-RIPK2 inh inactive, Dynein cargo inh inactive, B2AR ag 107, TLR9-MyD88 block inactive, ABHD5 PLIN5 PPI inactive, TLR4-MyD88 BLA inactive, B2AR ag CP1 16 and B2AR FAP counter inactive.
`CCN(CC)CCCNc1ccc(-c2nnc(-c3ccc(OCC(C)C)cc3)o2)cn1` gave NOD2-RIPK2 inh inactive, B2AR ag 48, TLR9-MyD88 block inactive, ABHD5 PLIN5 PPI inactive, B2AR ag CP1 inactive and B2AR FAP counter inactive.
For O=C(c1ccc(-c2ccc([N+](=O)[O-])cc2)o1)N1CCCCC1 the results were NOD2-RIPK2 inh inactive, Dynein cargo inh inactive, B2AR ag inactive, TLR9-MyD88 block inactive, ABHD5 PLIN5 PPI inactive and TLR4-MyD88 BLA inactive.
`COc1ccc(CCN(C)C(=O)C2CCCN(C3CCN(Cc4ccccc4)CC3)C2)cc1OC` (configuration not stated) gave NOD2-RIPK2 inh inactive, B2AR ag inactive, TLR9-MyD88 block inactive and ABHD5 PLIN5 PPI inactive.
`Fc1ccc(Nc2nc(-c3ccncc3)nc3ccccc23)cc1F` gave NOD2-RIPK2 inh inactive, Dynein cargo inh inactive, B2AR ag 50, TLR9-MyD88 block inactive, ABHD5 PLIN5 PPI inactive, TLR4-MyD88 BLA inactive, B2AR ag CP1 inactive and B2AR FAP counter inactive.
Screening COc1cccc(C(C)(O)c2nc(-c3ccc(C)c(C)c3)cs2)c1 (configuration not stated) returned NOD2-RIPK2 inh inactive and ABHD5 PLIN5 PPI inactive.
`S=C(Nc1ccccc1)Nc1nccs1` gave NOD2-RIPK2 inh inactive, Dynein cargo inh inactive, B2AR ag inactive, TLR9-MyD88 block inactive, ABHD5 PLIN5 PPI inactive, B2AR ag CP1 inactive and B2AR FAP counter inactive.
CC(C)C(=O)N1CCCC1(C)C(=O)Nc1ccc(-n2cncn2)cc1 (configuration not stated) was read as NOD2-RIPK2 inh inactive and ABHD5 PLIN5 PPI inactive.
For Cc1ccc(Cn2c(=N)n(CC(=O)c3ccccc3)c3ccccc32)cc1 the results were NOD2-RIPK2 inh inactive, Dynein cargo inh inactive, B2AR ag 58, TLR9-MyD88 block inactive, ABHD5 PLIN5 PPI inactive, TLR4-MyD88 BLA inactive, B2AR ag CP1 inactive and B2AR FAP counter inactive.
`O=C(Nc1ccc(S(=O)(=O)N2CCCCC2c2cccnc2)cc1)c1c(F)cccc1F` (configuration not stated) gave NOD2-RIPK2 inh inactive, Dynein cargo inh inactive, B2AR ag 87, TLR9-MyD88 block inactive, ABHD5 PLIN5 PPI inactive, TLR4-MyD88 BLA inactive, B2AR ag CP1 49 and B2AR FAP counter inactive.
`CN(Cc1ccccc1)/C(=N/O)c1cccc(Cl)c1` gave NOD2-RIPK2 inh inactive, B2AR ag inactive, TLR9-MyD88 block inactive and ABHD5 PLIN5 PPI inactive.
For CSc1ccc2c(c1)C(N1CCN(C)CC1)Cc1ccccc1S2 (configuration not stated) the results were NOD2-RIPK2 inh inactive, Dynein cargo inh inactive, B2AR ag 61!, TLR9-MyD88 block inactive, ABHD5 PLIN5 PPI inactive, B2AR ag CP1 inactive and B2AR FAP counter inactive.
Screening COc1cc(/C=C/C(=O)NC(=O)c2ccccc2O)ccc1O returned NOD2-RIPK2 inh inactive, B2AR ag inactive, TLR9-MyD88 block inactive and ABHD5 PLIN5 PPI inactive.
O=C(Nc1ccncc1)Nc1cccc(Cl)c1Cl was read as NOD2-RIPK2 inh inactive, B2AR ag inactive, TLR9-MyD88 block inactive and ABHD5 PLIN5 PPI inactive.
`CCN(CC)C(=O)C1=C(C)N(Cc2ccccc2)C(=O)C(CC(=O)NCc2cccs2)C1` (configuration not stated) gave NOD2-RIPK2 inh inactive, TLR9-MyD88 block inactive and ABHD5 PLIN5 PPI inactive.
For Cc1ccc(Cn2cc(CN3CC(N4CCN(CCN(C)C)CC4)CS3(=O)=O)nn2)cc1 (configuration not stated) the results were NOD2-RIPK2 inh inactive and ABHD5 PLIN5 PPI inactive.
For Cc1nc2oc3c(=O)[nH]cnc3c2c2c1COC(C)(C)C2 the results were NOD2-RIPK2 inh inactive, Dynein cargo inh inactive, B2AR ag inactive, TLR9-MyD88 block inactive, ABHD5 PLIN5 PPI inactive, B2AR ag CP1 inactive and B2AR FAP counter inactive.
For CCOc1ccc(NC(=O)Cn2ncc3ccccc32)cc1 the results were NOD2-RIPK2 inh inactive, B2AR ag inactive, TLR9-MyD88 block inactive and ABHD5 PLIN5 PPI inactive.
Screening COc1cc(NC(=O)c2nccnc2N)cc(C(=O)Nc2cccc(C(F)(F)F)c2)c1 returned NOD2-RIPK2 inh inactive, Dynein cargo inh inactive, B2AR ag inactive, TLR9-MyD88 block inactive and ABHD5 PLIN5 PPI inactive.
CCN(CCNCC(O)COc1ccccc1C(C)C)c1cccc(C)c1 (configuration not stated) was read as NOD2-RIPK2 inh inactive, B2AR ag 45, TLR9-MyD88 block inactive, ABHD5 PLIN5 PPI inactive, B2AR ag CP1 inactive and B2AR FAP counter inactive.
`COc1cccc(CN2CC(C(=O)NCCN3CCOC3=O)CCC2=O)c1` (configuration not stated) gave NOD2-RIPK2 inh inactive, B2AR ag inactive, TLR9-MyD88 block inactive and ABHD5 PLIN5 PPI inactive.
`O=C(c1ccccc1Cl)N1CCN(c2ccccn2)CC1` gave NOD2-RIPK2 inh inactive, Dynein cargo inh inactive, B2AR ag inactive, TLR9-MyD88 block inactive, ABHD5 PLIN5 PPI inactive and TLR4-MyD88 BLA inactive.
Screening O=C(O)c1cccc(S(=O)(=O)Nc2ccc3[nH]c(=O)[nH]c3c2)c1 returned NOD2-RIPK2 inh inactive, Dynein cargo inh inactive, B2AR ag inactive, TLR9-MyD88 block inactive and ABHD5 PLIN5 PPI inactive.
CCOC(=O)[C@]12CCCC=C1N(Cc1ccc(Cl)cc1Cl)C(=O)[C@H](CC(=O)NCC1CCCCC1)C2 was read as NOD2-RIPK2 inh inactive and ABHD5 PLIN5 PPI inactive.
`CN(C)CCCn1cnc2c(c1=N)C(c1ccccc1)c1ccc3ccccc3c1O2` (configuration not stated) gave NOD2-RIPK2 inh inactive, B2AR ag 44, TLR9-MyD88 block inactive, ABHD5 PLIN5 PPI inactive, B2AR ag CP1 inactive and B2AR FAP counter inactive.

Screening data as filed in PubChem BioAssay.
